Experimental data gathered from unrelated publications.
Target: Serine/threonine-protein kinase Sgk3 (SGK3, Homo sapiens, UniProt Q96BR1)
Sequence (Q96BR1 1-496, as in one of the studies): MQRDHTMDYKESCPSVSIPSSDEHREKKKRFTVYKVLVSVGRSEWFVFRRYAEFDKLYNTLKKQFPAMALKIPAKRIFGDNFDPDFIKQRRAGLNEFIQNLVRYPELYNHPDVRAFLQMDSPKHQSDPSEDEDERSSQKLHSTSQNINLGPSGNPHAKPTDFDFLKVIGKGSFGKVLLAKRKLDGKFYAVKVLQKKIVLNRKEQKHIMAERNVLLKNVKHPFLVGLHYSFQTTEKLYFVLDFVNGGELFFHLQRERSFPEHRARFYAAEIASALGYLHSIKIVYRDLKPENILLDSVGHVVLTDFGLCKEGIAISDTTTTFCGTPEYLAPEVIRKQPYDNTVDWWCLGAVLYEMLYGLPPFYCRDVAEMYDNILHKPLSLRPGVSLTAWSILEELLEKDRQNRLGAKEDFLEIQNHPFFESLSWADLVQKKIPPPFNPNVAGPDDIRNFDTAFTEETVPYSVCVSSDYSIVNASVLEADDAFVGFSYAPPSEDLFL

Structure (SMILES) | observed | mode | method | tested at | endpoint | result
Cc1nc(C2CCN(C(=O)c3ccc(OC(F)(F)F)cc3N)CC2)c2ncc(N3CCN(C)CC3)cc2n1 | cell-free assay | – | competition with immobilised ligand | 1 µM | remaining binding | 93%
CCCCNc1ncc2c(-c3ccc(F)cc3)nn(C[C@H]3CC[C@H](N)CC3)c2n1 | target engagement in cells | inhibitor | chemoproteomics | 20 mM | inhibition | -2.1%
CCc1ccccc1C(=O)Nc1n[nH]c2c(C)c(F)c(C3C(C#N)=C(C)N(C)C(C)=C3C#N)cc12 | cell-free assay | – | competition with immobilised ligand | 1 µM | remaining binding | 91%
CCOc1cc(-c2nncn2C)ccc1Nc1ncc2cc(C)nc(NCC(C)(C)C)c2n1 | enzyme activity | inhibitor | FRET | 1 µM | inhibition | < 15%
CO[C@@H](C)c1c(Nc2ccc([C@H](N(C)C(=O)C3CCS(=O)(=O)CC3)C(F)(F)F)cc2)cnc2cc(Cl)nn12 | cell-free assay | – | competition with immobilised ligand | 1 µM | remaining binding | 100%
Cc1ccc(Nc2nccc(N(C)c3ccc4c(C)n(C)nc4c3)n2)cc1S(N)(=O)=O | enzyme activity | inhibitor | – | 0.3 µM | inhibition | 10%
Nc1ncnc2occ(-c3ccc(NC(=O)Nc4cc(C(F)(F)F)ccc4F)cc3)c12 | cell-free assay | inhibitor | – | 20 µM | remaining signal | 6.6%
Cc1ccc(NC(=O)c2ccc(C)c(C(F)(F)F)c2)cc1C#Cc1nn(C2CCC(O)CC2)c2ncnc(N)c12 (stereo not drawn) | cell-free assay | – | – | 10 µM | remaining signal | 98%
Cc1c(NC(=O)c2cc(C(N)=O)nc3cc(F)ccc23)c(C(F)(F)F)nn1Cc1ccc(C#N)cc1 | cell-free assay | – | competition with immobilised ligand | 1 µM | remaining binding | 83%
CC/C(=N\NC(=O)NCc1cccc(O)c1)c1ccc(O)c(C)c1O | enzyme activity | inhibitor | – | 0.1 µM | inhibition | 83.9%
Cc1cc(NC(=O)c2cccc3cc(-c4cccc5[nH]nc(N)c45)ccc23)ccc1F | enzyme activity | inhibitor | – | 0.1 µM | activity vs control | 106%
O=C(Nc1cccnn1)N1CC(C/C=C/c2cncc(Oc3ccc(C(F)(F)F)cn3)n2)C1 | cell-free assay | – | competition with immobilised ligand | 1 µM | remaining binding | 87%
CS(=O)(=O)CCNCc1ccc(-c2ccc3ncnc(Nc4ccc(OCc5cccc(F)c5)c(Cl)c4)c3c2)o1 | cell-free assay | – | – | 0.5 µM | remaining signal | 102%
COc1cccc2c(NCc3ccccc3)nc(-n3c(N)nc4ccccc43)nc12 | target engagement in cells | inhibitor | chemoproteomics | 20 mM | inhibition | -7.6%
CNC(=O)c1cc(Oc2ccc(NC(=O)Nc3ccc(Cl)c(C(F)(F)F)c3)cc2)ccn1 | enzyme activity | inhibitor | – | 10 µM | inhibition | 11%
COc1cc2ncnc(Nc3ccc(Oc4ccccc4)cc3C)c2cc1OC | enzyme activity | inhibitor | – | 1 µM | inhibition | 0%
CO[C@H]1CC[C@H](CNc2ccc(S(=O)(=O)NC(=O)c3ccc(N4CCN(CC5=C(c6ccc(Cl)cc6)CC(C)(C)CC5)CC4)cc3Oc3cnc4[nH]ccc4c3)cc2[N+](=O)[O-])CC1 | cell-free assay | – | competition with immobilised ligand | 1 µM | remaining binding | 99%
N#CCCc1ccc2c(c1)-c1[nH]c3ccc([N+](=O)[O-])cc3c1CC(=O)N2 | cell-free assay | – | – | 0.5 µM | remaining signal | 99.2%
CS(=O)(=O)N1CCCC(NC(=O)[C@H](CCC2CCCCC2)NC(=O)c2ccc(CNC(=O)c3cnc4ccccn34)cc2)C1 (stereo partly drawn) | cell-free assay | – | competition with immobilised ligand | 0.1 µM | remaining binding | 74%
O=C(Nc1cnn(-c2csc(C(=O)NC3COC3)c2)c1)Nc1ccccc1Cl | enzyme activity | inhibitor | – | 5 µM | remaining activity | 93.8%
O=C1Nc2ccc(Cl)cc2C1=Cc1cc(Cl)c(O)c(Cl)c1 | cell-free assay | – | – | 0.5 µM | remaining signal | 98.6%
O=C(Nc1cnn(-c2csc(C(=O)NC3COC3)c2)c1)Nc1c(F)cccc1Cl | enzyme activity | inhibitor | – | 5 µM | remaining activity | 95.3%
CCCS(=O)(=O)Nc1ccc(F)c(C(=O)c2c[nH]c3ncc(-c4ccc(Cl)cc4)cc23)c1F | enzyme activity | inhibitor | – | 1 µM | inhibition | < 10%
Cc1cnc(NC2CCOCC2)nc1-n1cnc(C(=O)NC(CN)c2cc(F)cc(Cl)c2)c1 (stereo not drawn) | enzyme activity | inhibitor | radiometric | 1 µM | remaining activity | 92%
